Measured values pooled from the literature.
Compare with care: the assays were run in different laboratories.
Target: Receptor tyrosine-protein kinase erbB-2 (ERBB2, Homo sapiens, UniProt P04626)

| SMILES | observed | technique | tested at | remaining binding [%] |
| --- | --- | --- | --- | --- |
| COc1cnc(Nc2cccc(S(N)(=O)=O)c2)nc1N1CCN(c2ccccc2)C(=O)C1 | binding | competition with immobilised ligand | 1 µM | 100 |
| CC(C)(C)c1ccc(-c2nc(CBr)nn2-c2cccc(O)c2)cc1 | cell-free assay | competition with immobilised ligand | 10 µM | 84 |
| CN(C)c1nccc(-c2cnc3ncccn23)n1 | binding | – | 1 µM | 0 |
| N#Cc1ccccc1CSc1nnc2c(n1)[nH]c1ccccc12 | binding | competition with immobilised ligand | 10 µM | 94 |
| COc1cc(-c2cn(C3CCc4ccccc4N(CC(F)(F)F)C3=O)nn2)ccc1-n1ccc(C)n1 (stereo not drawn) | cell-free assay | competition with immobilised ligand | 1 µM | 100 |
| O=C(NCC1CCOCC1)c1n[nH]cc1NC(=O)c1c(F)cccc1F | binding | competition with immobilised ligand | 1 µM | 90 |
| C[C@@H](c1ccc(-n2cnc3c(N)ncnc32)cc1)N1CCc2nn(C)c(Cc3ccccc3)c2C1=O | binding | competition with immobilised ligand | 0.1 µM | 81 |
| O=C(NCCCN1CCOCC1)c1ccc(Nc2nccc(-c3cc4ccccc4s3)n2)cc1 | binding | competition with immobilised ligand | 1 µM | 93 |
| C=CC(=O)N1CCC(C(=O)NCC(=O)N2CCN(c3nc(-c4cnc(N)nc4C(F)F)nc(N4CCOCC4)n3)CC2)CC1 | binding | competition with immobilised ligand | 1 µM | 70 |
| N[C@H]1CCN(c2nccc(-c3cnn4ncccc34)n2)C1 | binding | – | 1 µM | 84 |
| O=C(Nc1cnc(Oc2ccc(F)cc2)nc1)N1CCc2ncccc2[C@@H]1c1ccc(F)cc1 | cell-free assay | competition with immobilised ligand | 1 µM | 80 |
| C[C@@H]1CCN(c2nccc(-c3cnn4ncccc34)n2)C1 | binding | – | 1 µM | 90 |
| COc1cc(-c2cn(C3CCc4c(F)cccc4N(CC(F)(F)F)C3=O)nn2)ccc1-n1cnc(C)c1 (stereo not drawn) | cell-free assay | competition with immobilised ligand | 1 µM | 100 |
| CCN1CCN(Cc2ccc(C(=O)Nc3ccc(C)c(Oc4ccc5c(c4)CC(=O)N5)c3)cc2C(F)(F)F)CC1 | binding | competition with immobilised ligand | 1 µM | 80 |
| CN(c1nccc(-c2cnn3ncccc23)n1)C1CC1 | binding | – | 1 µM | 85 |
| COc1cnc(Nc2cccc(S(N)(=O)=O)c2)nc1N1CCN(c2ccccc2)CC1 | binding | competition with immobilised ligand | 1 µM | 100 |
| C[C@@H](c1cccc(C#N)c1)n1cc(Cl)cc(C(N)=O)c1=N | cell-free assay | competition with immobilised ligand | 1 µM | 96 |
| O=C(c1ccc(Nc2nccc(-c3cc4ccccc4s3)n2)cc1)N1CCC(N2CCCC2)CC1 | binding | competition with immobilised ligand | 1 µM | 90 |
| CNC(=O)Nc1ccc2c(c1)[C@@]1(CC2)OC(=O)N(CC(=O)N(Cc2ccc(F)cc2)[C@@H](C)C(F)(F)F)C1=O | cell-free assay | competition with immobilised ligand | 1 µM | 98 |
| C[C@@H]1CN(c2ccc3ncc(-c4ccc5[nH]nc(C6CC6)c5c4)n3n2)C[C@H](C)O1 | binding | competition with immobilised ligand | 50 nM | 87 |
| CNCc1ccccc1-c1csc([C@H](C)Nc2nc(C)nc3cc(OC)c(OC)cc23)c1 | cell-free assay | competition with immobilised ligand | 1 µM | 100 |
| CN(CCCC(F)(F)F)c1nccc(-c2cnn3ncccc23)n1 | binding | – | 1 µM | 99 |
| O=C(c1ccc(Nc2ncc(Cl)c(-c3ccc(Cl)s3)n2)cc1)N1CCC(N2CCCC2)CC1 | binding | competition with immobilised ligand | 1 µM | 82 |
| O=C(Nc1cccnn1)N1CC(C/C=C/c2cncc(Oc3ccc(C(F)(F)F)cn3)n2)C1 | cell-free assay | competition with immobilised ligand | 1 µM | 83 |
